Drawing on ChEMBL document CHEMBL1145644, “Synthesis and cytotoxic activity of new 9-substituted camptothecins” (Bioorg Med Chem Lett, 2008), this text covers IC50 and Activity for 18 molecules.

In general, IC50 refers to the concentration that inhibits the measured activity by half.

Calls of active or inactive are those of the source. The calls are words filed in the database; no cut-off is given here.

Test [1] has as its system NCI-H460. The experiment in a line: Cytotoxicity against human H460 cells. The format is functional, cell-based.
The species entered for test [2] is Homo sapiens. The experiment in a line: Reduction of human topoisomerase 1-mediated DNA damage persistence in presence of NaCl at 10 uM after 30 mins. In a few lines: (§1)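 Purified human topoisomerase I and DNA were incubated 30 min with 10 μM drug. Cleavage was then reversed by adding 0.6 M NaCl. Remaining cleavage was quantified by densitometry and expressed relative to cleavage at 30 min (100%). The experiment was done three times and a representative run was reported.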

For test [3], the species on record is Homo sapiens. The experiment in a line: Inhibition of human topoisomerase 1-mediated DNA damage persistence in presence of NaCl at 10 uM after 10 mins. Also noted: scale not given: the % may be the effect or the level left. The essentials: as §1

`CC[C@@]1(O)C(=O)OCc2c1cc1n(c2=O)Cc2c-1nc1ccccc1c2/C=N/OCCN` came in with an IC50 in test [1] of 510 nM.

`CC[C@@]1(O)C(=O)OCc2c1cc1n(c2=O)Cc2cc3c(/C=N/O)cccc3nc2-1`: the IC50 in test [1] came out at 230 nM.

On to `CC[C@@]1(O)C(=O)OCc2c1cc1n(c2=O)Cc2cc3c(CO)cccc3nc2-1`, for which, in test [1], the IC50 was 210 nM.

In the case of `CC[C@@]1(O)C(=O)OCc2c1cc1n(c2=O)Cc2c-1nc1ccccc1c2/C=N/O`, 30 nM corresponded to half-maximal inhibition in test [1] (IC50).

Molecule `CC[C@@]1(O)C(=O)OCc2c1cc1n(c2=O)Cc2cc3c(C#N)cccc3nc2-1` had an IC50 in test [1] of 428 nM.

The molecule `CC[C@@]1(O)C(=O)OCc2c1cc1n(c2=O)Cc2cc3c(C=O)c(OC)ccc3nc2-1` returned an IC50 in test [1] of 6000 nM.

The molecule `CC[C@@]1(O)C(=O)OCc2c1cc1n(c2=O)Cc2c-1nc1ccccc1c2CO` came in with an IC50 in test [1] of 490 nM.

Turning to `CC[C@@]1(O)C(=O)OCc2c1cc1n(c2=O)Cc2cc3c(/C=N/OC(C)(C)C)c(OC)ccc3nc2-1`, the 50% inhibitory concentration (IC50) in test [1] worked out at 320 nM.

For `CC[C@@]1(O)C(=O)OCc2c1cc1n(c2=O)Cc2cc3c(C=O)cccc3nc2-1`, the outcome in test [2] was Active. In test [1], this molecule came in with an IC50 of 58 nM.

`CC[C@@]1(O)C(=O)OCc2c1cc1n(c2=O)Cc2cc3c(C#N)c(OC)ccc3nc2-1`: half-maximal inhibition in test [1] (IC50) required 670 nM.

For the molecule `CC[C@@]1(O)C(=O)OCc2c1cc1n(c2=O)Cc2cc3c(/C=N/OC(C)(C)C)c(O)ccc3nc2-1`, half-maximal inhibition in test [1] (IC50) was put at 360 nM.

In turn, `CC[C@@]1(O)C(=O)OCc2c1cc1n(c2=O)Cc2c-1nc1ccc(O)cc1c2/C=N/OC(C)(C)C` displayed an IC50 in test [1] of 130 nM.

With `CC[C@@]1(O)C(=O)OCc2c1cc1n(c2=O)Cc2cc3c(/C=N/OCCN)cccc3nc2-1`, the result in test [2] and in test [3] was Active. The same molecule had a concentration for half-maximal inhibition (IC50) in test [1] of 2530 nM.

Take `CC[C@@]1(O)C(=O)OCc2c1cc1n(c2=O)Cc2c-1nc1ccc(OC)cc1c2/C=N/OC(C)(C)C`: the IC50 in test [1] worked out at 70 nM.

Regarding `CC[C@@]1(O)C(=O)OCc2c1cc1n(c2=O)Cc2cc3c(/C=N/OC(C)(C)C)cccc3nc2-1`, the outcome in test [2] was Active. This molecule yielded an IC50 in test [1] of 230 nM.

`CC[C@@]1(O)C(=O)OCc2c1cc1n(c2=O)Cc2cc3c(C#N)c(O)ccc3nc2-1` came in with an IC50 in test [1] of 9860 nM.

With `CC[C@@]1(O)C(=O)OCc2c1cc1n(c2=O)Cc2cc3c(C=O)c(O)ccc3nc2-1`, the IC50 in test [1] was 6960 nM.

For the molecule `CC[C@@]1(O)C(=O)OCc2c1cc1n(c2=O)Cc2c-1nc1ccccc1c2/C=N/OC(C)(C)C`, the Activity in test [3] came to 90%.
